Data set [1] concerns Rattus norvegicus. Kind of data set: Cardioprotective activity against ischemia/reperfusion-induced myocardial injury and standard diet fed Wistar rat model assessed as decrease in LDH activity in coronary effluents at 20 mg/kg/day, ip administered for 4 weeks followed by excised heart exposed to global ischemia for 30 mins and reperfusion for 120 mins and measured during first 10 mins of reperfusion by spectrophotometric analysis. The format is functional, organism-based. The essentials:
(§1)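 HFD or SD rats, dosed 20 mg/kg/day i.p. for the final 28 days, anaesthetised with ethyl carbamate (2 g/kg i.p.). Hearts Langendorff-perfused with Krebs–Henseleit buffer (pH 7.4, 37 °C, 12 ml/min); 40 min stabilization, 30 min global no-flow ischemia, 120 min reperfusion. Coronary effluent collected on ice before ischemia and at 10, 20, 30 min reperfusion; LDH activity by McQueen method. n=6–7.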

Data set [2] concerns Rattus norvegicus. Kind of data set: Inhibition of ischemia/reperfusion-induced inflammation in ischemia/reperfusion-induced myocardial injury and high fat diet fed obese Wistar rat model assessed as decrease in cardiac TNF-alpha level at 20 mg/kg/day, ip administered for 4 weeks followed by excised heart exposed to global ischemia for 30 mins and reperfusion for 120 mins by ELISA. The class given is functional, organism-based. The essentials:
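Male Wistar rats on standard or 60% kcal fat diet for 12 weeks; last 28 days i.p. 20 mg/kg/day in saline with 2% DMSO and 5% Cremophor-EL, or vehicle. Hearts perfused by Langendorff with KH buffer at 12 ml/min, 37°C, then 40 min stabilization, 30 min global no-flow ischemia and 120 min reperfusion. Cytokines measured in LV tissue; n=6–7 per group.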
Background: An ELISA detects its analyte on a solid surface through an enzyme-linked reagent.

A short description of data set [3]: Effect on left ventricular end diastolic pressure in high diet fed obese Wistar rat model at 20 mg/kg/day, ip administered for 4 weeks (reference value: 6+/-0.2 mm Hg). The format is toxicity, organism-based. The conditions noted are these: in vivo, 672 h.
Data set [4] relates to Rattus norvegicus. As to the kind of experiment: Cardioprotective activity against ischemia/reperfusion-induced myocardial injury and high diet fed obese Wistar rat model assessed as decrease in LDH activity in coronary effluents at 20 mg/kg/day, ip administered for 4 weeks followed by excised heart exposed to global ischemia for 30 mins and reperfusion for 120 mins and measured during first 30 mins of reperfusion by spectrophotometric analysis. The format is functional, organism-based. The essentials:
as §1

For data set [5], the system named is Rattus norvegicus. Kind of data set: Cardioprotective activity against myocardial ischemia/reperfusion injury-induced contractile impairment and standard diet fed Wistar rat model assessed as developed LVP recovery at 20 mg/kg/day, ip administered for 4 weeks followed by excised heart exposed to global ischemia for 30 mins and reperfusion for 120 mins and measured at the end of reperfusion (reference value: 43 +/-7 mmHg). The format is functional.

For data set [6], the system named is Rattus norvegicus. As to the kind of experiment: Antiinflammatory activity against high fat diet fed-induced metaflammation Wistar rat model assessed as reduction in serum TNF-alpha level at 20 mg/kg/day, ip administered for 4 weeks by ELISA. The format is functional, organism-based. A digest of the protocol: (§2)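 Male Wistar rats on HFD or SD for 12 weeks received 20 mg/kg/day i.p. (saline, 2% DMSO, 5% Cremophor-EL) or vehicle for the last 28 days. Circulating IL-1β, TNF-α, BNP and Gal-3 quantified by ELISA in blood collected after sacrifice. n=6–7 per group.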

Data set [7] is described as follows: Effect on LDH level in standard diet fed Wistar rat plasma at 20 mg/kg/day, ip administered for 4 weeks. The format is toxicity, organism-based. To be noted: in vivo, 672 h.
The nature of data set [8]: Cytotoxicity against human THP-1 cells assessed as reduction in cell viability measured after 72 hr by MTT assay. The format is toxicity, cell-based. To be noted: read-out: TC50. A digest of the protocol:
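Undifferentiated THP-1 cells exposed to 0.1–100 μM compound for 72 h. Viability read by MTT reduction at 570 nm. TC50 from concentration–response; three experiments.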
Background: Formazan colour is commonly taken as a measure of viable cells.

Data set [9] can be described thus: Stability of the compound in saline solution containing 2% DMSO and 5% Cremophor-EL measured at 4 degC for more than 7 days by RP-HPLC analysis. The class given is physicochemical. The conditions noted are these: buffer, 168 h; time 7 day. A digest of the protocol:
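A 2 mg/mL solution in saline with 2% DMSO and 5% Cremophor-EL was kept at 4 °C or 25 °C for 7 days and analysed daily by RP-HPLC at 226/254 nm.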

Data set [10] is described as follows: Effect on Gal-3 level in standard diet fed Wistar rat plasma at 20 mg/kg/day, ip administered for 4 weeks. The format is toxicity, organism-based. To be noted: in vivo, 672 h. The essentials: as §2
Data set [11] concerns Rattus norvegicus. Kind of data set: Cardioprotective activity against ischemia/reperfusion-induced myocardial injury and high diet fed obese Wistar rat model assessed as decrease in LDH activity in coronary effluents at 20 mg/kg/day, ip administered for 4 weeks followed by excised heart exposed to global ischemia for 30 mins and reperfusion for 120 mins and measured during first 10 mins of reperfusion by spectrophotometric analysis. The class given is functional, organism-based. A digest of the protocol:
as §1

The target of data set [12] is NACHT, LRR and PYD domains-containing protein 3 (Homo sapiens, UniProt Q96P20). Kind of data set: Inhibition of NLRP3-dependent pyroptosis in PMA-differentiated human THP-1 cells assessed as inhibition of LPS/MSU-induced cell death at 10 uM by LDH assay. The class given is cell-based.
NACHT, LRR and PYD domains-containing protein 3, sequence (Q96P20 whole entry, the tested form may be a part): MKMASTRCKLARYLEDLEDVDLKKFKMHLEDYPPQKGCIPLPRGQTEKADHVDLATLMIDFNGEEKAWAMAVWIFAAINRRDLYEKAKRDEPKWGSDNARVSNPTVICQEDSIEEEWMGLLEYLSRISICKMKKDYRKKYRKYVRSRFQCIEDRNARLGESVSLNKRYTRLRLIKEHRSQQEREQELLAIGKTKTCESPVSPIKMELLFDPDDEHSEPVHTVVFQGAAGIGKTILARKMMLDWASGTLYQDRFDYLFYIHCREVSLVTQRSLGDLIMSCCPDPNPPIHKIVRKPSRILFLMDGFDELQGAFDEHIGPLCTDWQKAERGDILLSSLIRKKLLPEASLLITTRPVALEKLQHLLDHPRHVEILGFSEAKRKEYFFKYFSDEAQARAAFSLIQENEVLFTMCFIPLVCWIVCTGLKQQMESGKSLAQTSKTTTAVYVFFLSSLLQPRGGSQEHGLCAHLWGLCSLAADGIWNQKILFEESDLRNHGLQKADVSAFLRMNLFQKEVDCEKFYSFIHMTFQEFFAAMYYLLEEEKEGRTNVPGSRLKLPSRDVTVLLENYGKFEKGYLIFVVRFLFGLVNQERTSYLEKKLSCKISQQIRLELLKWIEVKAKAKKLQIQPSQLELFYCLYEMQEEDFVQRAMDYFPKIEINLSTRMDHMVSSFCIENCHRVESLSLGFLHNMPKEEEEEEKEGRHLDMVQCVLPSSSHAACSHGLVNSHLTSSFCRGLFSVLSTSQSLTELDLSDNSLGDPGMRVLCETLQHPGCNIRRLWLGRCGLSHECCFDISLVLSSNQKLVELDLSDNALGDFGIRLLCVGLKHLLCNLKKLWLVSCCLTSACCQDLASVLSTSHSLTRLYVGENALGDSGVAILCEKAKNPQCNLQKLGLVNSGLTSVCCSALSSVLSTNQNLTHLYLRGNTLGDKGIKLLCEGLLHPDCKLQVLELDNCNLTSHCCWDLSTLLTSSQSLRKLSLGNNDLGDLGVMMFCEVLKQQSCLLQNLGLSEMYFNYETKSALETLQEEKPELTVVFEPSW
Data set [13] deals with Rattus norvegicus. As to the kind of experiment: Cardioprotective activity against ischemia/reperfusion-induced myocardial injury and high diet fed obese Wistar rat model assessed as decrease in LDH activity in coronary effluents at 20 mg/kg/day, ip administered for 4 weeks followed by excised heart exposed to global ischemia for 30 mins and reperfusion for 120 mins and measured during first 20 mins of reperfusion by spectrophotometric analysis. The class given is functional, organism-based. A digest of the protocol:
as §1

The subject of data set [14] is Rattus norvegicus. Kind of data set: Cardioprotective activity against ischemia/reperfusion-induced myocardial injury and high diet fed obese Wistar rat model assessed as infarct size at 20 mg/kg/day, ip administered for 4 weeks followed by excised heart exposed to global ischemia for 30 mins and reperfusion for 120 mins and measured at the end of reperfusion by nitroblue tetrazolium staining based analysis (Rvb ~ 70+/-1%). To be noted: 672 h. The class given is functional. The essentials: (§3)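 Hearts from HFD or SD rats (20 mg/kg/day i.p., last 28 days) Langendorff-perfused (KH buffer, 37 °C, 12 ml/min). After 40 min stabilization they underwent 30 min global ischemia and 120 min reperfusion. The LV was stained; unstained necrotic and stained viable tissue separated and weighed. Infarct size expressed as % of LV mass. n=6–7.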

Data set [15] is described as follows: Effect on TNF-alpha level in standard diet fed Wistar rat serum at 20 mg/kg/day, ip administered for 4 weeks by ELISA. The class given is toxicity, organism-based. To be noted: in vivo, 672 h. A digest of the protocol:
as §2

The test system of data set [16] is Rattus norvegicus. As to the kind of experiment: Antiinflammatory activity against high fat diet fed-induced metaflammation Wistar rat model assessed as reduction in HFD-induced anthropometric alterations by measuring reduction in retroperitoneal fat deposition at 20 mg/kg/day, ip administered for 4 weeks. The format is functional, organism-based. The essentials:
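Male Wistar rats on high-fat diet (60% kcal fat) or standard diet for 12 weeks; 20 mg/kg/day i.p. or vehicle (saline, 2% DMSO, 5% Cremophor-EL) over the last 28 days. Body weight recorded weekly. After sacrifice, abdominal, epididymal, retroperitoneal and perirenal fat, liver and heart excised and weighed. Cardiac somatic index = heart weight/body weight ×100. n=6–7 per group.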

For data set [17], the system named is Rattus norvegicus. Kind of data set: Cardioprotective activity against ischemia/reperfusion-induced myocardial injury and standard diet fed Wistar rat model assessed as infarct size at 20 mg/kg/day, ip administered for 4 weeks followed by excised heart exposed to global ischemia for 30 mins and reperfusion for 120 mins and measured at the end of reperfusion by nitroblue tetrazolium staining based analysis (Rvb ~ 62+/-2%). The format is functional. To be noted: 672 h. The essentials: as §3

Data set [18] is described as follows: Effect on developed LVP recovery in standard diet fed Wistar rat model at 20 mg/kg/day, ip administered for 4 weeks (reference value: 69 +/-4 mmHg). To be noted: in vivo, 672 h. The class given is toxicity, organism-based.

Consider 1 compound from ChEMBL document CHEMBL5335784, “Discovery of a novel 1,3,4-oxadiazol-2-one-based NLRP3 inhibitor as a pharmacological agent to mitigate cardiac and metabolic complications in an experimental model of diet-induced metaflammation” (Eur J Med Chem, 2023).

The inhibition is the change of the read-out against control, counted positive when it falls.

Each structure is given as a SMILES string. Activity calls are given as the source filed them. The rule behind the calls is not given here.

With `CCOC(=O)Cn1nc(Cc2ccccc2Cl)oc1=O`, the outcome in the data set on Rattus norvegicus [1], in the data set with Rattus norvegicus [4], in the data set with Rattus norvegicus [6], with Rattus norvegicus [11], in the data set with Rattus norvegicus [13] and with Rattus norvegicus [16] was Active. Further, the inhibition entry in the data set on Rattus norvegicus [2] is “Active”. Also, the Activity in data set [3] is listed as 4 mmHg; in the data set with Rattus norvegicus [5] it was 80 mmHg; in data set [7] it was “Non-Toxic”; in data set [10] it was “Non-Toxic”; in [15] it was “Non-Toxic”; in [18] it was 65 mmHg. In addition, the CC50 at 72 h in [8] was determined as 76.5 µM. Moreover, in data set [9], the Stability result is reported as “Stable”. In addition, in [12], the inhibition is 61.6%. Also, the infarct size in vivo at 20 mg/kg/day is about 61% in the data set on Rattus norvegicus [14] and about 53% in the data set on Rattus norvegicus [17].
